Results on one compound are retold here after paper PMC5814546 (Clinical Pharmacokinetics, 2017).

Type in all cases: in vivo, human
Data set [1] in a line: Urine drug recovery, renal clearance and estimate of oral bioavailability. Conditions: for Mean Ae / CLr: Cohort D, 24-h urine; for CLr: mean ± SD. The method, boiled down: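 Cohort D: 265 mg immediate-release tablet in the fed state (meal 30 min pre-dose), once on day 1, twice daily days 2–6, once on day 7. Urine was collected over 24 h on days 1 and 7 and assayed by LC-MS (LLOQ 30 ng/mL ALZ-801, 100 ng/mL tramiprosate). Renal clearance was calculated as Ae divided by plasma AUC24.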

The nature of data set [2]: Phase I single ascending dose study of ALZ-801 loose-filled capsule. Conditions: plasma, ALZ-801 capsule 172 and 300 mg doses. The method, boiled down:
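Single fasted oral loose-filled capsules; 172 mg in 36 healthy subjects over 50 y (parallel, randomized 1:1:1), 300 mg in 15 subjects over 50 y. Plasma sampled over 48 h into K3 EDTA on ice, spun 2000g 10 min 4 °C, stored at or below −20 °C. LC-MS assay; non-compartmental analysis; Tmax as median (range).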

Data set [3] is described as follows: Phase I multiple ascending dose study of ALZ-801 capsule and tablet. Conditions: plasma; for AUC24: mean ± SD.

Molecules are shown by their SMILES.

Regarding `O=C(O)CCS(=O)(=O)O` [NRM5074], the “Mean Ae” value is recorded as 70.8 mg in data set [1] (Day 1, ALZ-801 tablet 265 mg) and 188.7 mg in data set [1] (Day 7, ALZ-801 tablet 265 mg). Further, the CLr in data set [1] (Day 1, ALZ-801 tablet 265 mg) is 652 ± 161 mL/min; in data set [1] (Day 7, ALZ-801 tablet 265 mg), 575 ± 218 mL/min. The “mean CLr (range)” value in data set [1] (across dosing cohorts and days, Study 2) was 500 to 1570 mL/min. In addition, the “median T max” value in data set [2] is on record as “approximately 5 h”; in data set [3] (days 7 and 14, all dosing regimens), 5 h. The AUC24 worked out at 1810 ± 348 ng·h/mL in data set [3] (Day 1, fed, ALZ-801 tablet 265 mg (Cohort D)) and 5470 ± 1030 ng·h/mL in data set [3] (Day 7, fed, ALZ-801 tablet 265 mg twice daily (Cohort D)). The compound further showed a T max range in data set [3] (single oral dose of ALZ-801, day 1) of 2 to 16 h.
